Measured values published in ChEMBL document CHEMBL3632619, “Angucyclines and Angucyclinones from Streptomyces sp. CB01913 Featuring C-Ring Cleavage and Expansion” (J Nat Prod, 2015).
In brackets after ≈: the same amount, converted by molar mass. Activity calls are given as the source filed them. No cut-off for these calls is given here.

Tests used:
M14 = experiment: Cytotoxicity against human M14 cells after 72 hrs by MTS assay; assay type: functional, cell-based; settings: M14, 72 h
SF-539 = experiment: Cytotoxicity against human SF539 cells after 72 hrs by MTS assay; assay type: functional, cell-based; settings: SF-539, 72 h
NCI-H226 = experiment: Cytotoxicity against human NCI-H226 cells after 72 hrs by MTS assay; assay type: functional, cell-based; settings: NCI-H226, 72 h
SF-295 = experiment: Cytotoxicity against human SF295 cells after 72 hrs by MTS assay; assay type: functional, cell-based; settings: SF-295, 72 h
MDA-MB-468 = experiment: Cytotoxicity against human MDA-MB-468 cells after 72 hrs by MTS assay; assay type: functional, cell-based; settings: MDA-MB-468, 72 h
Staphylococcus aureus = experiment: Antibacterial activity against Staphylococcus aureus ATCC 25923 after 18 hrs by broth microdilution method; settings: ATCC 25923, 18 h
[1] = test system: Mycolicibacterium smegmatis; experiment: Antibacterial activity against Mycobacterium smegmatis ATCC 607 after 18 hrs by broth microdilution method; settings: ATCC 607, 18 h
Bacillus subtilis = experiment: Antibacterial activity against Bacillus subtilis ATCC 23857 after 18 hrs by broth microdilution method; settings: ATCC 23857, 18 h
Escherichia coli [2] = experiment: Antibacterial activity against Escherichia coli JM 109 after 12 hrs by agar diffusion method; assay type: functional, organism-based
Procedure, shortened: (§1)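 Filter-paper disc on tryptic soy agar receiving 25 µL of compound at 2 mM in H2O; plates incubated 37 °C for 12 h, then inhibition zone scored; tetracycline as positive control.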

Escherichia coli [3] = experiment: Antibacterial activity against Escherichia coli ATCC 25922 after 12 hrs by agar diffusion method; assay type: functional, organism-based; procedure, shortened: as §1

Compound `CO[C@@]12[C@H](COC(N)=O)C3=C(C(=O)C(C)=C(N)C3=O)N1C[C@@H]1N[C@@H]12` [MITOMYCIN] has an IC50 (M14) of 0.47 µM, an IC50 (SF-539) of 0.038 µM and an IC50 (NCI-H226) of 0.58 µM. It also gave an IC50 (SF-295) of 0.54 µM and an IC50 (MDA-MB-468) of 0.5 µM.
With `COc1cccc(C(=O)c2c(O)ccc3c2C(=O)C[C@](C)(O)C3)c1CO` the MIC (Staphylococcus aureus) was greater than 100 µg/mL, the IC50 (M14) was greater than 100 µM and the MIC [1] was 93 µg/mL (≈ 261 µM). For the same compound, the IC50 (SF-539) was greater than 100 µM, the MIC (Bacillus subtilis) was 85 µg/mL (≈ 239 µM) and the IC50 (NCI-H226) was greater than 100 µM. The IC50 (SF-295) was greater than 100 µM, the IC50 (MDA-MB-468) was greater than 100 µM and the Activity (Escherichia coli [2]) was “inactive”. The Activity (Escherichia coli [3]) was “inactive”.
With `CN(C)[C@@H]1C(O)=C(C(N)=O)C(=O)[C@@]2(O)C(O)=C3C(=O)c4c(O)cccc4[C@@](C)(O)[C@H]3C[C@@H]12` [TETRACYCLINE] the MIC (Staphylococcus aureus) was 6.7 µg/mL (≈ 15.1 µM), the MIC [1] was 11 µg/mL (≈ 24.8 µM) and the MIC (Bacillus subtilis) was 13 µg/mL (≈ 29.3 µM).
`COc1cccc2c1C(=O)c1ccc3c(c1C2O)C(=O)C[C@](C)(O)C3` (stereo partly drawn) was tested, and the MIC (Staphylococcus aureus) was greater than 100 µg/mL, the IC50 (M14) was 31 µM and the MIC [1] was greater than 100 µg/mL. The IC50 (SF-539) was 12 µM, the MIC (Bacillus subtilis) was greater than 100 µg/mL and the IC50 (NCI-H226) was 7.2 µM. The IC50 (SF-295) was 3.1 µM, the IC50 (MDA-MB-468) was 52 µM and the Activity (Escherichia coli [2]) was “inactive”. For the same compound, the Activity (Escherichia coli [3]) was “inactive”.
With `COc1cccc2c1C(=O)c1ccc3c(c1C2=O)C(=O)C[C@](C)(O)C3` the MIC (Staphylococcus aureus) was greater than 100 µg/mL, the IC50 (M14) was 9.7 µM and the MIC [1] was greater than 100 µg/mL. It also gave an IC50 (SF-539) of 10 µM, an MIC (Bacillus subtilis) of 25 µg/mL (≈ 74.3 µM) and an IC50 (NCI-H226) of 4.6 µM. For the same compound, the IC50 (SF-295) was 17 µM, the IC50 (MDA-MB-468) was 27 µM and the Activity (Escherichia coli [2]) was “inactive”. The Activity (Escherichia coli [3]) was “inactive”.
With `C[C@]1(O)CC(=O)c2c(ccc3c2C(=O)c2cccc(O)c2C3=O)C1` [TETRANGOMYCIN] the MIC (Staphylococcus aureus) was 11 µg/mL (≈ 34.1 µM), the IC50 (M14) was 2.4 µM and the MIC [1] was 9.7 µg/mL (≈ 30.1 µM). For the same compound, the IC50 (SF-539) was 3.2 µM, the MIC (Bacillus subtilis) was 8.1 µg/mL (≈ 25.1 µM) and the IC50 (NCI-H226) was 7.2 µM. The IC50 (SF-295) was 12 µM, the IC50 (MDA-MB-468) was 16 µM and the Activity (Escherichia coli [2]) was “inactive”. For the same compound, the Activity (Escherichia coli [3]) was “inactive”.
